Measured values: ChEMBL document CHEMBL1781987, “Nobilamides A-H, long-acting transient receptor potential vanilloid-1 (TRPV1) antagonists from mollusk-associated bacteria” (J Med Chem, 2011)
Calls of active or inactive are those of the source. No cut-off for these calls is given here. Bridge positions count the residues as written; N and C are the ends. Square brackets hold non-standard residues; d marks the D form. Peptide text beside a SMILES is read from it. * marks the point of attachment. d(aThr) = C[C@@H](O)[C@@H](N)C(=O)O; Dhb = C/C=C(\N)C(=O)O; Propionyl = CCC(=O)*

Legend:
[1] = biological target: Transient receptor potential cation channel subfamily V member 1 (Mus musculus) (UniProt Q704Y3); test: Antagonist activity at TRPV1 channel in C57B1 mouse dorsal root ganglion cells assessed as inhibition of capsaicin-induced calcium flux at 125 uM after 3 hrs by fluorometric analysis in presence of 5.6 ug/ml trafficking inhibitor brefeldin A; type: functional, tissue-based
[2] = biological target: Transient receptor potential cation channel subfamily V member 1 (Mus musculus) (UniProt Q704Y3); test: Antagonist activity at TRPV1 channel in C57B1 mouse dorsal root ganglion cells assessed as inhibition of capsaicin-induced calcium flux at 125 uM after 3 hrs by fluorometric analysis in presence of 6.3 ug/ml transcriptional inhibitor actinomycin D; type: functional, tissue-based
[3] = biological target: Transient receptor potential cation channel subfamily V member 1 (Mus musculus) (UniProt Q704Y3); test: Antagonist activity at TRPV1 channel in C57B1 mouse dorsal root ganglion cells assessed as inhibition of capsaicin-induced calcium flux at 125 uM after 3 hrs by fluorometric analysis in presence of 10 ug/ml translational inhibitor cycloheximide; type: functional, tissue-based
[4] = biological target: Transient receptor potential cation channel subfamily V member 1 (Mus musculus) (UniProt Q704Y3); test: Antagonist activity at TRPV1 channel in C57B1 mouse dorsal root ganglion cells assessed as inhibition of capsaicin-induced calcium flux at 125 uM after 5 mins by fluorometric analysis in presence of at 25 mM of KCl; type: functional, tissue-based
In short: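 Mouse C57B1 cervical/lumbar DRG neurons, Fura-2 AM calcium imaging at 20–25°C, each neuron analysed separately. […] Final 25 or 100 mM KCl pulses check viability.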

[5] = biological target: Transient receptor potential cation channel subfamily V member 1 (Mus musculus) (UniProt Q704Y3); test: Antagonist activity at TRPV1 channel in C57B1 mouse dorsal root ganglion cells assessed as inhibition of capsaicin-induced calcium flux at 125 uM after 3 hrs by fluorometric analysis; type: functional, tissue-based
[6] = test system: Transient receptor potential cation channel subfamily V member 1 (Homo sapiens), Q8NER1 [N604A]; test: Antagonist activity at human TRPV1 N604A mutant expressed in HEK293 cell assessed as inhibition of capsaicin-induced calcium flux at 375 uM for 30 mins before capsaicin challenge measured after 48 hrs by fluorometric analysis; type: functional, cell-based
In short: (§1)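 HEK-293 cells on gelatin-coated plates transiently transfected with human TRPV1 mutant plasmid (200 ng/well, lipofection 4 h), then grown 48 h. Fluo-4 loaded at 37°C. […] Fluorescence read 1 min; initial rate (ΔF/sec) and ΔFmax compared with capsaicin-only control.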

[7] = biological target: T1, Transient receptor potential cation channel subfamily V member 1 (Homo sapiens, UniProt Q8NER1); test: Antagonist activity at human TRPV1 expressed in human BEAS-2B cells assessed as inhibition of capsaicin-induced calcium flux at 25 to 1000 uM preincubated for 30 mins before 2.5 uM capsaicin challenge measured after 1 min by fluorometric analysis; type: functional, cell-based
In short: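 Human TRPV1-expressing BEAS-2B cells loaded with Fluo-4 (1 h, ~22°C, dark), then washed into LHC-9 with 1 mM probenecid and Trypan Red containing compound. […] Ca2+ signal tracked 1 min; initial rate and ΔFmax relative to capsaicin-only cells.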

[8] = test system: Transient receptor potential cation channel subfamily V member 1 (Homo sapiens), Q8NER1 [F660A]; test: Antagonist activity at human TRPV1 F660A mutant expressed in HEK293 cell assessed as inhibition of capsaicin-induced calcium flux at 375 uM for 30 mins before capsaicin challenge measured after 48 hrs by fluorometric analysis; type: functional, cell-based; in short: as §1
[9] = biological target: T1, Transient receptor potential cation channel subfamily V member 1; settings: HEK293, 375 uM
[10] = biological target: T1, Transient receptor potential cation channel subfamily V member 1; test: Antagonist activity at human TRPV1 expressed in human BEAS-2B cells assessed as inhibition of capsaicin-induced calcium flux at 25 to 1000 uM co-treated with 2.5 uM capsaicin measured after 30 mins by fluorometric analysis; type: functional, cell-based
In short: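 BEAS-2B cells stably overexpressing human TRPV1, grown to confluence in LHC-9. Loaded 1 h at ~22°C in the dark with Fluo-4 reagent, then washed into LHC-9 with 1 mM probenecid and Trypan Red. […] Fluorescence followed 1 min; rate and ΔFmax versus capsaicin-only control.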

[11] = test system: Transient receptor potential cation channel subfamily V member 1 (Homo sapiens), Q8NER1 [C578A]; test: Antagonist activity at human TRPV1 C578A mutant expressed in HEK293 cell assessed as inhibition of capsaicin-induced calcium flux at 375 uM for 30 mins before capsaicin challenge measured after 48 hrs by fluorometric analysis; type: functional, cell-based; in short: as §1
[12] = test system: Transient receptor potential cation channel subfamily V member 1 (Homo sapiens), Q8NER1 [E649A]; test: Antagonist activity at human TRPV1 E649A mutant expressed in HEK293 cell assessed as inhibition of capsaicin-induced calcium flux at 375 uM for 30 mins before capsaicin challenge measured after 48 hrs by fluorometric analysis; type: functional, cell-based; in short: as §1
[13] = test system: Transient receptor potential cation channel subfamily V member 1 (Homo sapiens), Q8NER1 [C621A]; test: Antagonist activity at human TRPV1 C621A mutant expressed in HEK293 cell assessed as inhibition of capsaicin-induced calcium flux at 375 uM for 30 mins before capsaicin challenge measured after 48 hrs by fluorometric analysis; type: functional, cell-based; in short: as §1
[14] = biological target: T1, Transient receptor potential cation channel subfamily V member 1; settings: HEK293, 375 uM; remark: listed apart in the source
[15] = biological target: T1, Transient receptor potential cation channel subfamily V member 1; settings: HEK293, 375 uM; remark: listed apart in the source
[16] = test system: Transient receptor potential cation channel subfamily V member 1 (Homo sapiens), Q8NER1 [E600V]; test: Antagonist activity at human TRPV1 E600V mutant expressed in HEK293 cell assessed as inhibition of capsaicin-induced calcium flux at 375 uM for 30 mins before capsaicin challenge measured after 48 hrs by fluorometric analysis; type: functional, cell-based; in short: as §1
Transient receptor potential cation channel subfamily V member 1 (Homo sapiens), Q8NER1 [E600V], sequence (Q8NER1 whole entry E600V): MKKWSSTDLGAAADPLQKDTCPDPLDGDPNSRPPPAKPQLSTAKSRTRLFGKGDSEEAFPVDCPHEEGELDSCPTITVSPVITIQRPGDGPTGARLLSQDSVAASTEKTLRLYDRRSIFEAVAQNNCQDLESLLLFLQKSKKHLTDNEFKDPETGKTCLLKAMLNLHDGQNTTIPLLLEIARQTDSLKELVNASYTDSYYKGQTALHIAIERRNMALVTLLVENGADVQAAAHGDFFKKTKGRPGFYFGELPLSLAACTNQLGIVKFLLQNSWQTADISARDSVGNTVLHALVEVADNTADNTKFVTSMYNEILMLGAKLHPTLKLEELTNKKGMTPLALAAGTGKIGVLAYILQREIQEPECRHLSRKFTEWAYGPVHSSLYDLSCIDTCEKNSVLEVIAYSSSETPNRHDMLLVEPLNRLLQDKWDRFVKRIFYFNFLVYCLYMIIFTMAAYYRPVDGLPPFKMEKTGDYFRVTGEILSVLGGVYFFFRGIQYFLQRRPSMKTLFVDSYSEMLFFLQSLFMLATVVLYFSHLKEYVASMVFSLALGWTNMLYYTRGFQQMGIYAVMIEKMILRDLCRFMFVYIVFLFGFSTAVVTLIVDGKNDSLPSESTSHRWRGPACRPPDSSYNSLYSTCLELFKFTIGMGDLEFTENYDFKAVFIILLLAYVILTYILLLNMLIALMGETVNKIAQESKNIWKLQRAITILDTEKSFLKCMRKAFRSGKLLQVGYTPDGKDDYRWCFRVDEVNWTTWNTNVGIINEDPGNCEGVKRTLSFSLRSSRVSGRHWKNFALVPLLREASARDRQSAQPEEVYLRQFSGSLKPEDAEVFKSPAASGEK

Transient receptor potential cation channel subfamily V member 1 (Mus musculus), sequence (Q704Y3 whole entry): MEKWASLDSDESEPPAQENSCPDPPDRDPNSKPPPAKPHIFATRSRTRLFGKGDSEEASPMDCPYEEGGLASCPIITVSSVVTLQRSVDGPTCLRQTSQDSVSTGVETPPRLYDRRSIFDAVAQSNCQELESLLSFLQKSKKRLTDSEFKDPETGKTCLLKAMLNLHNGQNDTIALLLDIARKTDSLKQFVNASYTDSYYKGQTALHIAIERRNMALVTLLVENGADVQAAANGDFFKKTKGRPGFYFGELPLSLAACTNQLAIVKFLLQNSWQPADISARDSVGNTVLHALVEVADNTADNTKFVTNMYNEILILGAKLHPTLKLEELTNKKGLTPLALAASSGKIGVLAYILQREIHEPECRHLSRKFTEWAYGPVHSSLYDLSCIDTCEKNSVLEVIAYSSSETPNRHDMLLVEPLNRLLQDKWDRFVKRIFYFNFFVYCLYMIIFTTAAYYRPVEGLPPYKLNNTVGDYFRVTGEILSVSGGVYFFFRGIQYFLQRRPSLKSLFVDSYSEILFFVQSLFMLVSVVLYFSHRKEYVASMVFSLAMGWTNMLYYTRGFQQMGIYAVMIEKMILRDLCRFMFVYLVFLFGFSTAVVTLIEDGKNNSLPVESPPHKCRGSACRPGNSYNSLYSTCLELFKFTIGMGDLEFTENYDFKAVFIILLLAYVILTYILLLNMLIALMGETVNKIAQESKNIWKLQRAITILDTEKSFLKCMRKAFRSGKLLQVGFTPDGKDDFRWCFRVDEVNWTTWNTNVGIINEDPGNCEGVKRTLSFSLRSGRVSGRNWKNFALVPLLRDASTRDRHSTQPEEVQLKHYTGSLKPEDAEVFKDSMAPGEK
T1 sequence (Q8NER1 whole entry): as the sequence (Q8NER1 whole entry E600V) above, with V600E counted along it
Transient receptor potential cation channel subfamily V member 1 (Homo sapiens), Q8NER1 [F660A], sequence (Q8NER1 whole entry F660A): as the sequence (Q8NER1 whole entry E600V) above, with V600E, F660A counted along it
Transient receptor potential cation channel subfamily V member 1 (Homo sapiens), Q8NER1 [C621A], sequence (Q8NER1 whole entry C621A): as the sequence (Q8NER1 whole entry E600V) above, with V600E, C621A counted along it
Transient receptor potential cation channel subfamily V member 1 (Homo sapiens), Q8NER1 [C578A], sequence (Q8NER1 whole entry C578A): as the sequence (Q8NER1 whole entry E600V) above, with C578A, V600E counted along it
Transient receptor potential cation channel subfamily V member 1 (Homo sapiens), Q8NER1 [N604A], sequence (Q8NER1 whole entry N604A): as the sequence (Q8NER1 whole entry E600V) above, with V600E, N604A counted along it
Transient receptor potential cation channel subfamily V member 1 (Homo sapiens), Q8NER1 [E649A], sequence (Q8NER1 whole entry E649A): as the sequence (Q8NER1 whole entry E600V) above, with V600E, E649A counted along it

Row | inhibition [1] | inhibition [2] | inhibition [3] | inhibition [4] | inhibition [5] | inhibition [6] | inhibition [7] | inhibition [8] | inhibition [9] | inhibition [10] | inhibition [11] | inhibition [12] | inhibition [13] | inhibition [14] | inhibition [15] | inhibition [16] | Compound
1 | inactive | inactive | inactive | Active | inactive |  |  |  |  |  |  |  |  |  |  |  | C/C=C(\NC(=O)[C@H](C)NC(=O)[C@@H](NC(=O)[C@H](NC(=O)[C@H](Cc1ccccc1)NC(=O)[C@@H](CC(C)C)NC(=O)[C@@H](Cc1ccccc1)NC(C)=O)[C@@H](C)O)C(C)C)C(=O)O (Ac-[dF][dL]F[d(aThr)]VA[Dhb]-OH)
2 |  |  |  |  |  | Active | Active | inactive | Active | Active | inactive | Active | inactive | Active | inactive | Active | C/C=C(\NC(=O)[C@H](C)NC(=O)[C@@H](NC(=O)[C@H](NC(=O)[C@H](Cc1ccccc1)NC(=O)[C@@H](CC(C)C)NC(=O)[C@@H](Cc1ccccc1)NC(=O)CC)[C@@H](C)O)C(C)C)C(=O)O (Propionyl-[dF][dL]F[d(aThr)]VA[Dhb]-OH)
3 |  |  |  |  |  | Active | Active | inactive |  | Active | inactive | Active | inactive |  |  | Active | C/C=C1\NC(=O)[C@H](C)NC(=O)[C@H](C(C)C)NC(=O)[C@H](NC(=O)[C@H](Cc2ccccc2)NC(=O)[C@@H](CC(C)C)NC(=O)[C@@H](Cc2ccccc2)NC(=O)CC)[C@@H](C)OC1=O (Propionyl-[dF][dL]F[d(aThr)]VA[Dhb]; ester 4-C)
